# Measured values of several laboratories.
SMILES,organism,assay,test system,conditions,endpoint,value
CCOC(=O)c1cc(-c2cccc(NC(=O)Nc3ccc(Cl)c(Cl)c3)c2)on1,Mycobacteroides abscessus,"microbial growth, broth dilution",ATCC19977,48 h,MIC,> 64 µg/mL
O=C(N[C@H](CO)[C@H](O)c1ccc([N+](=O)[O-])cc1)C(Cl)Cl,Bacillus,"microbial growth, broth dilution",ATCC27859,,MIC,0.98 µg/mL
CC[C@H](C)[C@H]1C(=O)N2CCC[C@H]2C(=O)O[C@H](C(C)(C)C)C[C@@H](C)C[C@H](O)[C@H](C)C2=N[C@@H](CCC(=O)N[C@@H](Cc3ccc(OC)cc3)C(=O)N(C)[C@@H](C)C(=O)N1C)CS2,Zika virus,viral replication,Huh7.5,24 h,IC50,15 nM
O=C(N[C@H](CO)[C@H](O)c1ccc([N+](=O)[O-])cc1)C(Cl)Cl,Bacillus,"microbial growth, broth dilution",ATCC27859,18 h,MIC,0.98 µg/mL
C[n+]1ccc(/C=C2\Sc3ccccc3N2CCCN2CCCCC2)c2ccccc21.[I-],Pseudomonas aeruginosa,"microbial growth, broth dilution",ATCCBAA2108,drug-resistant strain,MIC,64 µg/mL
COC(=O)c1cc(-c2cccc(NC(=O)Nc3ccc(F)c(F)c3)c2)on1,Mycobacteroides abscessus,"microbial growth, broth dilution",ATCC19977,48 h,MIC,> 64 µg/mL
[2H]C([2H])(c1cc(F)c(F)cc1F)n1c(=O)n(Cc2ncn(C)n2)c(=O)[nH]/c1=N\c1cc2cn(C)nc2cc1Cl,Alphacoronavirus 1,"viral replication, inhibitor, qPCR",CRFK,,EC50,~50 µM
CCCCCOc1ccc(-c2cc(-c3ccc(C(=O)N[C@H]4C[C@@H](O)[C@@H](O)NC(=O)[C@@H]5[C@@H](O)[C@@H](C)CN5C(=O)[C@H]([C@H](O)CC(N)=O)NC(=O)[C@H]([C@H](O)[C@@H](O)c5ccc(O)c(OS(=O)(=O)O)c5)NC(=O)[C@@H]5C[C@@H](O)CN5C(=O)[C@H]([C@@H](C)O)NC4=O)cc3)no2)cc1,Kluyveromyces marxianus,biofilm formation,,1 µg/mL,inhibition,53%
COC(=O)c1cc(-c2cccc(NC(=O)Nc3ccc(Cl)c(C(F)(F)F)c3)c2)on1,Mycobacteroides abscessus,"microbial growth, broth dilution",ATCC19977,48 h,MIC,> 64 µg/mL
CC1CCN(CCCN2/C(=C/c3cc[n+](C)c4ccccc34)Sc3ccccc32)CC1.[I-],Pseudomonas aeruginosa,"microbial growth, broth dilution",ATCCBAA2108,drug-resistant strain,MIC,16 µg/mL
